Results as given in ChEMBL document CHEMBL2321814, “Sulfocoumarins (1,2-benzoxathiine-2,2-dioxides): a class of potent and isoform-selective inhibitors of tumor-associated carbonic anhydrases” (J Med Chem, 2013).
pKi: −log10 of the molar value. Calls of active or inactive are those of the source. No cut-off for these calls is given here.

How the values were obtained:
[1] = biological target: T1, Carbonic anhydrase 9 (Homo sapiens, UniProt Q16790); assay: Inhibition of human recombinant transmembrane CA9 catalytic domain after 15 mins by stopped-flow CO2 hydration method
Procedure, shortened: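 Recombinant CA IX catalytic domain was preincubated with inhibitor for 15 min at room temperature. CO2 hydration was followed by stopped-flow with phenol red (0.2 mM, 557 nm) in 20 mM Hepes pH 7.5 with 20 mM Na2SO4, CO2 1.7–17 mM. Initial rates came from at least six traces of the first 5–10% of reaction, minus uncatalyzed rates. Inhibitor dilutions went down to 0.01 nM in water.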

[2] = biological target: T1, Carbonic anhydrase 9
[3] = biological target: Carbonic anhydrase 2 (Homo sapiens, UniProt P00918); assay: Inhibition of full length human recombinant CA2 cytosolic isoform after 6 hrs by stopped-flow CO2 hydration method
[4] = biological target: Carbonic anhydrase 2 (Homo sapiens, UniProt P00918, A65S/N67Q); assay: Inhibition of human CA2 Ala65Ser and Asn67Gln double mutant expressed in Escherichia coli strain BL21 (DE3) after 6 hrs by stopped-flow CO2 hydration method
Procedure, shortened: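 CA II mutant mimicking the CA IX active site was expressed in E. coli BL21(DE3), IPTG-induced, and purified by His-trap, gel filtration and Mono-Q. Enzyme and inhibitor were preincubated 6 h at 4 °C. Stopped-flow CO2 hydration used phenol red (0.2 mM, 557 nm), 20 mM Hepes pH 7.5, 20 mM Na2SO4 and CO2 1.7–17 mM, with uncatalyzed rates subtracted. Three assays were run.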

[5] = biological target: Carbonic anhydrase 1 (Homo sapiens, UniProt P00915); assay: Inhibition of full length human recombinant CA1 cytosolic isoform after 6 hrs by stopped-flow CO2 hydration method
Chain of Carbonic anhydrase 1 (P00915 whole entry, canonical isoform): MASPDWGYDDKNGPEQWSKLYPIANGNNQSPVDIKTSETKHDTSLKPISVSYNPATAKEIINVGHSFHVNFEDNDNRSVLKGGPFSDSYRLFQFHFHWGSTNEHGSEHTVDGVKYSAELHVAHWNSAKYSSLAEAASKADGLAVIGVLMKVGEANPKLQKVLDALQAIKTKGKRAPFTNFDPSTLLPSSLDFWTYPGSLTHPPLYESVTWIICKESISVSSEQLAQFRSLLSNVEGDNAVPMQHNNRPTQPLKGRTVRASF

inhibition [1] | pKi [2] | pKi [3] | pKi [4] | pKi [5] | Compound
inactive | – | – | – | – | COc1cc2oc(=O)ccc2cc1[C@@H](O)CC(C)C
inactive | 5.42 | < 4.00 | – | – | O=[N+]([O-])c1ccc2c(c1)C=CS(=O)(=O)O2
inactive | 6.02 | – | – | – | COC(=O)c1cn(-c2ccc3c(c2)C=CS(=O)(=O)O3)nn1
inactive | 7.31 | – | – | – | COc1cccc(-c2cn(-c3ccc4c(c3)C=CS(=O)(=O)O4)nn2)c1
inactive | 6.52 | < 4.00 | 6.10 | – | O=S1(=O)C=Cc2cc(O)ccc2O1
inactive | 7.60 | – | – | – | CCN(CC)Cc1cn(-c2ccc3c(c2)C=CS(=O)(=O)O3)nn1

More lines, now with the values behind:

Compound | inhibition [1] | pKi [2] | pKi [3] | pKi [4] | pKi [5]
O=c1ccc2ccccc2o1 | inactive | – | – | – | –
Nc1ccc2c(c1)C=CS(=O)(=O)O2 | inactive | 7.34 | – | – | –
O=S1(=O)C=Cc2cc(-n3cc(-c4cccc(C(F)(F)F)c4)nn3)ccc2O1 | inactive | 7.32 | – | – | –
O=S1(=O)C=Cc2cc(OCc3ccccc3)ccc2O1 | inactive | 6.56 | < 4.00 | 5.63 | –
C[Si](C)(C)c1cn(-c2ccc3c(c2)C=CS(=O)(=O)O3)nn1 | inactive | 7.22 | – | – | –
COc1ccc(-c2cn(-c3ccc4c(c3)C=CS(=O)(=O)O4)nn2)cc1 | inactive | 7.74 | – | – | –
O=S1(=O)C=Cc2cc(-n3cc(CO)nn3)ccc2O1 | inactive | 7.24 | – | – | –
O=S1(=O)C=Cc2cc(-n3cc(-c4ccccc4)nn3)ccc2O1 | inactive | 7.54 | – | – | –
O=S1(=O)C=Cc2c(ccc3ccccc23)O1 | inactive | 6.43 | < 4.00 | – | < 4.00
O=S1(=O)C=Cc2cc(Br)ccc2O1 | inactive | 5.17 | < 4.00 | 6.03 | < 4.00
O=S1(=O)C=Cc2cc(Cl)cc(Cl)c2O1 | inactive | 5.49 | < 4.00 | – | < 4.00
CCOC(=O)c1cn(-c2ccc3c(c2)C=CS(=O)(=O)O3)nn1 | inactive | 7.07 | – | – | –
O=S1(=O)C=Cc2cc(-n3cc(-c4ccc(OC(F)(F)F)cc4)nn3)ccc2O1 | inactive | 7.13 | – | – | –
